Source: paper PMC4186412 (Pharmacology Research & Perspectives, 2014)
pIC50: −log10 of the molar value.

Legend:
Hh signaling = experiment: Gli luciferase reporter assay in NIH3T3-12Gli cells; type: cell-based; conditions: for pIC50: 36 h, read-out: IC50, Hh signaling induced by Shh-N conditioned medium (luciferase reporter)
Smo-WT = Smo-WT (Homo sapiens, UniProt Q99835); experiment: Smo ciliary translocation assay, NIH3T3 cells expressing Smo-WT-EYFP; type: cell-based; conditions: Shh-N 20%, SAG 100 nmol/L
Procedure, shortened: (§1)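 NIH3T3 cells were transfected with pEYFP-Smo (WT or M2), selected in 500 μg/mL G418, and monoclonal clones were picked. Clones were treated with 0.1% DMSO, 20% Shh-N conditioned medium and/or 100 nmol/L SAG, with or without test compound. Smo-EYFP was imaged directly, cilia by acetylated α-tubulin immunofluorescence, nuclei by DAPI. At least two clones were used.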

NIH3T3 cells = experiment: Immunoblotting of acetylated α-tubulin and total histones; type: cell-based; conditions: 6 h treatment
Gli-1 = experiment: Quantitative real-time PCR, Gli-1 mRNA; type: cell-based, mouse; conditions: NIH3T3-12Gli cells, 24 h; for Gli-1 transcription induced by Shh-N: presence of Shh-N
Procedure, shortened: (§2)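 Total RNA is extracted with Trizol and quantified. cDNA is made with a PrimeScript reverse-transcription kit, then SYBR Green real-time PCR is run with mouse-specific primers and GAPDH as the reference gene. Relative expression is calculated by the 2(-ΔΔCt) method, with ΔCt = Ct of the target gene minus Ct of GAPDH.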

Gli-2 = experiment: Quantitative real-time PCR, Gli-2 mRNA; type: cell-based, mouse; conditions: NIH3T3-12Gli cells, presence or absence of Shh-N, 24 h
Procedure, shortened: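 NIH3T3-12Gli cells are kept in either HEK293 control medium or Shh-N conditioned medium and treated in triplicate with test compound or DMSO control. RNA is extracted with Trizol, cDNA is made with a PrimeScript kit, and SYBR Green qPCR is run with mouse Gli-2 primers. Values are normalised to GAPDH and relative expression is derived by the 2(-ΔΔCt) method.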

Ptch-1 = experiment: Quantitative real-time PCR, Ptch-1 mRNA; type: cell-based, mouse; conditions: NIH3T3-12Gli cell line, data not shown
Procedure, shortened: as §2

NIH3T3-12Gli cells = experiment: Immunofluorescence of acetylated and detyrosinated tubulin of primary cilia; type: cell-based; conditions: Fig. S1
Procedure, shortened: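 Reporter NIH3T3 clone (NIH3T3-12Gli, stably carrying a Gli-responsive luciferase reporter) was exposed to test compounds or conditions. Primary cilia were co-immunostained with anti-detyrosinated (glu) tubulin and anti-acetylated α-tubulin antibodies, and nuclei were stained with DAPI. Cilia were imaged by fluorescence microscopy.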

[1] = test system: Hh signaling mediated by Smo-WT; experiment: Luciferase reporter assay in NIH3T3-12Gli cells expressing Smo-WT-EYFP; type: cell-based, human
[2] = test system: Hh signaling mediated by Smo-M2; experiment: Luciferase reporter assay in NIH3T3-12Gli cells expressing Smo-M2-EYFP; type: cell-based, human
[3] = test system: Hh signaling mediated by Smo-DH; experiment: Luciferase reporter assay in NIH3T3-12Gli cells expressing Smo-DH-EYFP; type: cell-based, human; conditions: in the absence or presence of Shh-N
Smo-DH = Smo-DH (Homo sapiens, UniProt Q99835, D473H); experiment: BODIPY-cyclopamine binding competition, HEK293T cells expressing Smo-DH
Smo-M2 = Smo-M2 (Homo sapiens, UniProt Q99835, W535L); experiment: Smo ciliary translocation assay, NIH3T3 cells expressing Smo-M2-EYFP; type: cell-based; conditions: Shh-N 20%, SAG 100 nmol/L
Procedure, shortened: as §1

Chain of Smo-WT (Q99835 28-787): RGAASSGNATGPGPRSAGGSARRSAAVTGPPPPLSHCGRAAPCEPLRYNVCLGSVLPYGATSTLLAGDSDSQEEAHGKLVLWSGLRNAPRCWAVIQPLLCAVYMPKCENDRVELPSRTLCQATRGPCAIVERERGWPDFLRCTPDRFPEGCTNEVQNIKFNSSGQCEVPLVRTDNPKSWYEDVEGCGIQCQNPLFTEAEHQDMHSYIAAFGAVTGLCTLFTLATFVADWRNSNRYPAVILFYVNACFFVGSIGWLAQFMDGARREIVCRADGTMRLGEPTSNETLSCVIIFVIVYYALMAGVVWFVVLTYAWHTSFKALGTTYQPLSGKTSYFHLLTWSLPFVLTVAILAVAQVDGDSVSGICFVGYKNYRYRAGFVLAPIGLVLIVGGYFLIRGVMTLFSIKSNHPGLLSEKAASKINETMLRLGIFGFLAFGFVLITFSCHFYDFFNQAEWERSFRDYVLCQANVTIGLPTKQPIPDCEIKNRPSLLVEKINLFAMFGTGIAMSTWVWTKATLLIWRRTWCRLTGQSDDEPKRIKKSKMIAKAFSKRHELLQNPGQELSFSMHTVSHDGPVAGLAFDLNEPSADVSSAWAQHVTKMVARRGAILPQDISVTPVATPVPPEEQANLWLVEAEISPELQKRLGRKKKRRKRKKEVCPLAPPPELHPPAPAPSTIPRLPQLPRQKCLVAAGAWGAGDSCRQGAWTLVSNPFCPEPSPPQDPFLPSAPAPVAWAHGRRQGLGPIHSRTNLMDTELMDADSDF
Chain of Smo-M2 (Q99835 28-787 W535L): as the sequence (Q99835 28-787) above, with W508L counted along it
Chain of Smo-DH (Q99835 28-787 D473H): as the sequence (Q99835 28-787) above, with D446H counted along it

| Structure (SMILES) | Block of reporter activity at 3 μmol/L (Hh signaling; 3 μmol/L) | pIC50 (Hh signaling) | Suppression of Smo localization to primary cilium induced by Shh-N and SAG (Smo-WT) | Acetylation of total histones and α-tubulin (NIH3T3 cells) | Gli-1 transcription, Hh pathway in off-state (Gli-1; absence of Shh-N) | Gli-1 transcription induced by Shh-N (Gli-1) | Gli-2 transcription (Gli-2) | Expression of Ptch-1 induced by Shh-N (Ptch-1) | Acetylation and detyrosination of primary cilia (NIH3T3-12Gli cells) | Concentration that almost maximally blocked reporter activity ([1]; NIH3T3-12Gli cells expressing Smo-WT) | Inhibition of reporter activity of cells expressing Smo-WT-EYFP ([1]; in the absence of Shh-N) | Inhibition of Hh signaling mediated by Smo-M2 ([2]; in the absence of Shh-N) | Concentration that fully blocked Hh pathway, Smo-M2 ([2]; in the presence of Shh-N) | Inhibition of reporter activity in Smo-DH-transfected cells [3] | Inhibition of association of BODIPY-cyclopamine with Smo-DH / binding to Smo-DH (Smo-DH) | Effect on accumulation of Smo-M2 in cilia induced by Hh pathway stimulators (Smo-M2) |
| --- | --- | --- | --- | --- | --- | --- | --- | --- | --- | --- | --- | --- | --- | --- | --- | --- |
| O=C(CCCCCCC(=O)Nc1ccccc1)NO [vorinostat] | almost completely blocked | 6.17 | but not vorinostat | effectively and dose dependently increased | significantly increased | potently inhibited | significantly and dose-dependently suppressed | effectively suppressed | downregulated the acetylation but not the detyrosination | – | – | – | – | – | – | – |
| CS(=O)(=O)c1ccc(C(=O)Nc2ccc(Cl)c(-c3ccccn3)c2)c(Cl)c1 [vismodegib] | – | 7.71 | effectively suppressed | – | – | potently inhibited | – | effectively suppressed | – | 1 µmol/L | slightly but dose-dependently inhibited | significantly inhibited | > 10 µmol/L | no inhibition | inability to bind Smo-DH | did not inhibit |
